Assay results reported in ChEMBL document CHEMBL3352373, “Design and synthesis of 21-alkynylaryl pregnenolone derivatives and evaluation of their anticancer activity” (Bioorg Med Chem, 2014).
Active and inactive are the calls of the source. The calls are words filed in the database; no cut-off is given here.

Assays:
MCF7 [1] = assay: Cytotoxic activity against human MCF7 cells after 24 hrs by MTT assay; format: functional, cell-based; conditions: MCF7, 24 h
How it was run: (§1)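 MTT assay; log-phase cells seeded at 10^4 cells/well in DMEM, allowed to attach for 24 h at 37 °C, 5% CO2. Compounds dissolved in DMSO/water (1:1) and tested at 0.1–100 µM (1:2 serial dilutions), four replicates per condition. MTT at 0.5 mg/ml final added 4 h before end; dissolved in 0.1 N HCl/isopropanol, A545 read. Untreated cells as 100% growth, blank subtracted; IC50 as mean ± SD of 3–4 independent experiments.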

HepG2 [2] = assay: Cytotoxic activity against human HepG2 cells after 24 hrs by MTT assay; format: functional, cell-based; conditions: HepG2, 24 h; how it was run: as §1
MCF7 [3] = assay: Cytotoxic activity against human MCF7 cells after 48 hrs by MTT assay; format: functional, cell-based; conditions: MCF7, 48 h; how it was run: as §1
HT-29 [4] = assay: Cytotoxic activity against human HT-29 cells after 48 hrs by MTT assay; format: functional, cell-based; conditions: HT-29, 48 h; how it was run: as §1
HT-29 [5] = assay: Cytotoxic activity against human HT-29 cells after 24 hrs by MTT assay; format: functional, cell-based; conditions: HT-29, 24 h; how it was run: as §1
HeLa [6] = assay: Cytotoxic activity against human HeLa cells after 48 hrs by MTT assay; format: functional, cell-based; how it was run: as §1
LNCaP [7] = assay: Cytotoxic activity against human LNCAP cells after 48 hrs by MTT assay; format: functional, cell-based; how it was run: as §1
A-431 [8] = assay: Cytotoxic activity against human A431 cells after 24 hrs by MTT assay; format: functional, cell-based; conditions: A-431, 24 h; how it was run: as §1
A549 [9] = assay: Cytotoxic activity against human A549 cells after 24 hrs by MTT assay; format: functional, cell-based; conditions: A549, 24 h; how it was run: as §1
LNCaP [10] = assay: Cytotoxic activity against human LNCAP cells after 24 hrs by MTT assay; format: functional, cell-based; how it was run: as §1
A-431 [11] = assay: Cytotoxic activity against human A431 cells after 48 hrs by MTT assay; format: functional, cell-based; conditions: A-431, 48 h; how it was run: as §1
A549 [12] = assay: Cytotoxic activity against human A549 cells after 48 hrs by MTT assay; format: functional, cell-based; conditions: A549, 48 h; how it was run: as §1
HepG2 [13] = assay: Cytotoxic activity against human HepG2 cells after 48 hrs by MTT assay; format: functional, cell-based; conditions: HepG2, 48 h; how it was run: as §1
HeLa [14] = assay: Cytotoxic activity against human HeLa cells after 24 hrs by MTT assay; format: functional, cell-based; how it was run: as §1
LNCaP [15] = assay: Cytotoxic activity against human LNCAP cells assessed as cell viability at 10 uM after 24 hrs by trypan blue exclusion method; format: functional; conditions: read-out: Activity
How it was run: (§2)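 Trypan blue exclusion after 24 h compound exposure. Medium collected, attached cells trypsinized and pooled with it, then centrifuged at 1200 rpm for 5 min. Pellet resuspended in PBS with 0.2% trypan blue. 200–300 cells counted per experiment in three separate experiments. Viability is the percentage of viable cells over total cells, taken as the mean.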

[16] = Inhibition of PI3K/Akt signalling pathway in human A431 cells at cytotoxic IC50 after 24 hrs by immunoblot; format: cell-based; conditions: A-431
How it was run: (§3)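 Cells dosed at their cytotoxic IC50 and lysed 24 h later (A431 also sampled over time) in ice-cold HEPES pH 7.5 buffer with phosphatase/protease inhibitors and 0.5% Triton X-100. 50 µg protein per lane on 10% SDS–PAGE, transferred to nitrocellulose, blocked in 5% milk/TBS-T. Probed overnight at 4 °C with anti-pAkt (Ser473; 1:1000) and β-actin loading control; HRP secondary, ECL detection. Untreated cells as control.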

MCF7 [17] = assay: Cytotoxic activity against human MCF7 cells assessed as cell viability at 10 uM after 24 hrs by trypan blue exclusion method; format: functional; conditions: MCF7, 24 h, read-out: Activity; how it was run: as §2
A-431 [18] = assay: Cytotoxic activity against human A431 cells assessed as cell viability at 5 uM after 24 hrs by trypan blue exclusion method; format: functional; conditions: A-431, 24 h, read-out: Activity; how it was run: as §2
HeLa [19] = assay: Cytotoxic activity against human HeLa cells assessed as cell viability at 10 uM after 24 hrs by trypan blue exclusion method; format: functional; conditions: read-out: Activity; how it was run: as §2
[20] = Inhibition of PI3K/Akt signalling pathway in human HeLa cells at cytotoxic IC50 after 24 hrs by immunoblot; format: cell-based; how it was run: as §3
[21] = Inhibition of PI3K/Akt signalling pathway in human LNCAP cells at cytotoxic IC50 after 24 hrs by immunoblot; format: cell-based; how it was run: as §3
[22] = Inhibition of PI3K/Akt signalling pathway in human MCF7 cells at cytotoxic IC50 after 24 hrs by immunoblot; format: cell-based; how it was run: as §3
[23] = Inhibition of PI3K/Akt signalling pathway in human A431 cells at cytotoxic IC50 after 2 to 24 hrs by immunoblot; format: cell-based; conditions: A-431, TDE = time-dependent effect; how it was run: as §3

SMILES | IC50 (MCF7 [1]) | IC50 (HepG2 [2]) | IC50 (MCF7 [3]) | IC50 (HT-29 [4]) | IC50 (HT-29 [5]) | IC50 (HeLa [6]) | IC50 (LNCaP [7]) | IC50 (A-431 [8]) | IC50 (A549 [9]) | IC50 (LNCaP [10]) | IC50 (A-431 [11]) | IC50 (A549 [12]) | IC50 (HepG2 [13]) | IC50 (HeLa [14]) | viability at 10 µM (LNCaP [15]) | inhibition [16] | viability at 10 µM (MCF7 [17]) | viability at 5 µM (A-431 [18]) | viability at 10 µM (HeLa [19]) | further results
COc1ccc(C#CC(=O)[C@H]2CC[C@H]3[C@@H]4CC=C5C[C@@H](O)CC[C@]5(C)[C@H]4CC[C@]23C)cc1 | > 50 µM | > 50 µM | > 50 µM | > 50 µM | > 50 µM | 26.7 µM | 47.6 µM | > 50 µM | > 50 µM | > 50 µM | > 50 µM | > 50 µM | > 50 µM | > 50 µM |  |  |  |  |  | 
COc1ccc(C#CC(=O)[C@H]2CC[C@H]3[C@@H]4CC=C5C[C@@H](O)CC[C@]5(C)[C@H]4CC[C@]23C)c(C)c1 | 44.1 µM | > 50 µM | 18.8 µM | 22.7 µM | 48.4 µM | 23.6 µM | 30.8 µM | 44.1 µM | 44.3 µM | 41.7 µM | 13.7 µM | 30.5 µM | 45.7 µM | > 50 µM |  |  |  |  |  | 
C[C@]12CC[C@H]3[C@@H](CC=C4C[C@@H](O)CC[C@@]43C)[C@@H]1CC[C@@H]2C(=O)C#Cc1ccc(F)cc1 | > 50 µM | > 50 µM | > 50 µM | 44.7 µM | > 50 µM | 43.7 µM | 10.8 µM | 7.16 µM | > 50 µM | 12.4 µM | 2.18 µM | 40.6 µM | > 50 µM | > 50 µM | 25.6% | Active | 90.4% | 28.6% | 98.4% | 
C[C@]12CC[C@H]3[C@@H](CC=C4C[C@@H](O)CC[C@@]43C)[C@@H]1CC[C@@H]2C(=O)C#Cc1ccccc1C(F)(F)F | 13.5 µM | 38.4 µM | 4.42 µM | 9.87 µM | 24.6 µM | 3.85 µM | 5.44 µM | 4.21 µM | 15.8 µM | 7.9 µM | 1.78 µM | 6.3 µM | 12.6 µM | 13.8 µM | 0% | Active | 18.9% | 0% | 70.8% | inhibition [20]: Active; inhibition [21]: Active; inhibition [22]: Active
Cc1cc(C)c(C#CC(=O)[C@H]2CC[C@H]3[C@@H]4CC=C5C[C@@H](O)CC[C@]5(C)[C@H]4CC[C@]23C)cc1C | 39 µM | > 50 µM | 7.78 µM | > 50 µM | > 50 µM | 32.4 µM | 46.2 µM | 39.3 µM | > 50 µM | > 50 µM | 12.5 µM | > 50 µM | 48.6 µM | > 50 µM |  |  |  |  |  | 
C[C@]12CC[C@H](O)CC1=CC[C@@H]1[C@@H]2CC[C@]2(C)C(=O)CC[C@@H]12 [PRASTERONE] | > 50 µM | > 50 µM | > 50 µM | > 50 µM | > 50 µM | > 50 µM | > 50 µM | > 50 µM | 47.8 µM | > 50 µM | > 50 µM | 47.8 µM | > 50 µM | > 50 µM |  |  |  |  |  | 
C#Cc1cccc(C#CC(=O)[C@H]2CC[C@H]3[C@@H]4CC=C5C[C@@H](O)CC[C@]5(C)[C@H]4CC[C@]23C)c1 | 11.2 µM | 42.6 µM | 5.15 µM | > 50 µM | > 50 µM | > 50 µM | 16.9 µM | 4.85 µM | > 50 µM | 19.1 µM | 1.52 µM | 20.2 µM | 17.9 µM | > 50 µM | 90.3% | Active | 0% | 0% | 93.2% | inhibition [22]: Active
C[C@]12CC[C@H]3[C@@H](CC=C4C[C@@H](O)CC[C@@]43C)[C@@H]1CC[C@@H]2C(=O)C#Cc1cccc(C(F)(F)F)c1 | 31.4 µM | 45.7 µM | 18.6 µM | 26.4 µM | > 50 µM | 8.34 µM | 17.4 µM | 2.28 µM | 29.3 µM | 26.2 µM | 0.54 µM | 20.7 µM | 16.4 µM | 25.1 µM | 92.1% | Active | 94.2% | 0% | 92.5% | inhibition [23]: tde
C[C@]12CC[C@H]3[C@@H](CC=C4C[C@@H](O)CC[C@@]43C)[C@@H]1CC[C@@H]2C(=O)C#Cc1cccc(F)c1 | 28.4 µM | > 50 µM | 14.7 µM | 28.6 µM | > 50 µM | 6.44 µM | 9.48 µM | > 50 µM | > 50 µM | 14.7 µM | 45.3 µM | 24.9 µM | > 50 µM | 21.4 µM |  |  |  |  |  | 
Cc1cc(C#CC(=O)[C@H]2CC[C@H]3[C@@H]4CC=C5C[C@@H](O)CC[C@]5(C)[C@H]4CC[C@]23C)ccc1F | 17.6 µM | > 50 µM | 11.3 µM | 26.7 µM | > 50 µM | > 50 µM | 38.4 µM | > 50 µM | 40.1 µM | > 50 µM | > 50 µM | 28.2 µM | > 50 µM | > 50 µM |  |  |  |  |  | 
